In publication PMC5460915 (Molecular pharmaceutics, 2015):

How the values were obtained:
[1] = system: NTR1-positive HT-29 tumor; test: In vivo near-infrared fluorescence imaging; set-up: species or system mice bearing human HT-29 xenograft; details: 1.5 nmol i.v., 1 and 4 h p.i., Cy5.5 filter set
[2] = Biodistribution in nude mice bearing HT-29 tumor; format: in vivo, nude mice bearing HT-29 xenograft; details: for tissue uptake at 4 h: male, athymic nude BALB/c nu/nu, mouse, total radioactivity
Method in brief: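 HT-29 cells (McCoy's 5A, 10% FBS, 37 °C, 5% CO2; trypsin-EDTA at 80% confluence) at 1 × 10^6 per 0.1 mL s.c. in the shoulder of 4–6-wk male BALB/c nu/nu mice, used at ≥3 mm tumor diameter. 3.7 MBq 64Cu-labelled test compound (HPLC-purified, in PBS) given. Mice killed under inhalation anesthesia 4 h p.i.; tissues weighed and gamma-counted. Group mean %ID/g ± SD.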

[3] = system: NTR1-positive HT-29 tumor; test: Ex vivo near-infrared fluorescence imaging of tumors and organs; format: in vivo, mice bearing human HT-29 xenograft
[4] = system: NTR1-positive HT-29 tumor; test: Small animal PET imaging in HT-29 xenograft mice; format: in vivo, human HT-29 xenograft in male athymic mice (BALB/c nu/nu)
Method in brief: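 Xenografts were HT-29 cells, 1 × 10^6 per 0.1 mL s.c. in the shoulder, tumors ≥3 mm. Radioligand labelled with 64CuCl2 in NH4OAc pH 5.5 at 37 °C for 60 min, HPLC-purified, in PBS (about 10.2 GBq/μmol). About 3.7 MBq via tail vein, n = 3/group; blocking group co-given 100 μg unlabelled NT. PET at 1 and 4 h p.i. ROI counts/g/min (1 g/mL density assumed) divided by injected dose gave %ID/g.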

[5] = In vitro stability in PBS; format: physicochemical; details: PBS (1×), 37 MBq/mL, radio-HPLC
Method in brief: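 64Cu-labelled test compound HPLC-purified, solvent evaporated and taken up in 1× PBS at 37 MBq/mL. Radiochemical purity by radio-HPLC at 30 min, 2 h and 6 h of incubation.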

[6] = target: NTR1 (NTR1-positive HT-29 cells) (Homo sapiens, UniProt P30989); test: In vitro competitive cell binding assay against 125I-NT; details: as supported by the similar IC50 values
[7] = system: NTR1-expressing HT-29 tumor; test: Immunohistochemistry and fluorescence microscopy of HT-29 tumor sections; format: in vivo, mice bearing human HT-29 xenograft
Method in brief: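 Dye-conjugated test compound given i.v. to HT-29 xenograft mice, with or without a blocking dose of NT peptide. Tumors taken 4 h p.i., […], cut at 6 μm (cryostat, −25 °C) and fixed in ice-cold acetone for 15 min. Peroxidase quenched with 3% H2O2 in methanol, then blocked with 10% horse serum for 1 h at RT. Anti-CD31 with labelled secondary (1:200), DAPI 2 μg/mL for 20 min at 37 °C. Confocal imaging, 40× objective.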

Chain of NTR1 (NTR1-positive HT-29 cells) (P30989 whole entry): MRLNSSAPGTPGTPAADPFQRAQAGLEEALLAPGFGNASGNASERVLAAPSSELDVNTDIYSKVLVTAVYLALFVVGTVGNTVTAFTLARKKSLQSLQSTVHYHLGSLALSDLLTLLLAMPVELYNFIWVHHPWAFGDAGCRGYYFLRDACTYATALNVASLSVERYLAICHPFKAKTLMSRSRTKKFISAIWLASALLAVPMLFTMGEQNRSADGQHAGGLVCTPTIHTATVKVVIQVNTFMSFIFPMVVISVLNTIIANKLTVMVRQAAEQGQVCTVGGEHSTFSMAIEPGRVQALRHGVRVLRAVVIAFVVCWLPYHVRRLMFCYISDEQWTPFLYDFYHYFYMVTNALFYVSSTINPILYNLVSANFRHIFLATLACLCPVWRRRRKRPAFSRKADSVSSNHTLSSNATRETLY

SMILES | tumor fluorescence signal in vivo (in words) [1] | tumor-to-muscle ratio ([2]; 4 h p.i., based on biodistribution, HT-29 xenograft, mean ± SD) | tumor uptake relative to liver, PET and biodistribution (in words) ([2]; HT-29 tumor vs liver, PET imaging and biodistribution) | muscle, lung, and heart uptake (in words) ([2]; biodistribution, 4 h p.i., 3.7 MBq) | tissue uptake at 4 h ([2]; kidney, 3.7 MBq) [%ID/g] | tissue uptake at 4 h ([2]; liver, 3.7 MBq) [%ID/g] | tumor uptake relative to liver, optical imaging (in words) ([3]; HT-29 tumor vs liver, optical imaging) | tumor to muscle contrast (in words) ([3]; PET and ex vivo fluorescence, 4 h p.i.) | organs with high probe uptake (in words) ([3]; ex vivo fluorescence, 1.5 nmol i.v., 4 h p.i.) | tumor uptake ([4]; PET ROI, HT-29 xenograft, 1 h p.i., ~3.7 MBq tail vein, n = 3/group, mean ± SD) [%ID/g] | inhibition of tumor uptake by nonradioactive Cys-NT (in words) ([4]; blocking experiment, P < 0.05, all time points (Figures 3 and 5: PET and fluorescence)) | uptake in normal organs, blocked vs unblocked (in words) ([4]; liver, kidneys, muscle, with vs without 100 μg unlabeled NT) | radiochemical purity ([5]; 30 min after incubation) | radiochemical purity ([5]; 2 h after incubation) [%] | radiochemical purity ([5]; 6 h after incubation) [%] | binding affinity compared between DOTA-NT-Cy5.5 and NT (in words) [6] | fluorescent signal in tumors of blocking animals (in words) ([7]; 4 h p.i., with blocking dose of NT peptide vs without) | specific binding in HT-29 tumor (in words) ([7]; FL microscope, coinjected Cys-NT peptide)
CC[C@H](C)[C@H](NC(=O)[C@H](Cc1ccc(O)cc1)NC(=O)[C@@H]1CCCN1C(=O)[C@H](CCCNC(=N)N)NC(=O)[C@H](CCCNC(=N)N)NC(=O)[C@@H]1CCCN1C(=O)[C@H](CCCCN)NC(=O)[C@H](CSC1CC(=O)N(CCNC(=O)CCCCC[N+]2=C(C=CC=CC=C3N(CC)c4ccc5c(S(=O)(=O)O)cc(S(=O)(=O)[O-])cc5c4C3(C)C)C(C)(C)c3c2ccc2c(S(=O)(=O)O)cc(S(=O)(=O)O)cc32)C1=O)NC(=O)CN1CCN(CC(=O)O)CCN(CC(=O)O)CCN(CC(=O)O)CC1)C(=O)N[C@@H](CC(C)C)C(=O)O (stereo partly drawn) [^64Cu-DOTA-NT-Cy5.5, metal not drawn] | the HT-29 tumor lit up at all the time points examined | 17.44 ± 3.25 | HT-29 tumor has lower uptake than liver | The muscle, lung, and heart had relatively low uptake | 14.2 ± 1.33 | 4.63 ± 0.74 | higher tumor uptake than liver | both PET and fluorescence gave good tumor to muscle contrast | The tumor, liver, and kidneys are three motifs that showed high probe uptake | 1.91 ± 0.22 | nonradioactive Cys-NT peptide significantly (P < 0.05) inhibited the tumor uptake | no significant difference in most of the normal organs | greater than 98.9% | > 96.9 | > 90.8 |  |  | 
CC[C@H](C)[C@H](NC(=O)[C@H](Cc1ccc(O)cc1)NC(=O)[C@@H]1CCCN1C(=O)[C@H](CCCNC(=N)N)NC(=O)[C@H](CCCNC(=N)N)NC(=O)[C@@H]1CCCN1C(=O)[C@H](CCCCN)NC(=O)[C@H](CSC1CC(=O)N(CCNC(=O)CCCCC[N+]2=C(C=CC=CC=C3N(CC)c4ccc5c(S(=O)(=O)O)cc(S(=O)(=O)[O-])cc5c4C3(C)C)C(C)(C)c3c2ccc2c(S(=O)(=O)O)cc(S(=O)(=O)O)cc32)C1=O)NC(=O)CN1CCN(CC(=O)O)CCN(CC(=O)O)CCN(CC(=O)O)CC1)C(=O)N[C@@H](CC(C)C)C(=O)O (stereo partly drawn) [DOTA-NT-Cy5.5] |  |  |  |  |  |  |  |  |  |  |  |  |  |  |  | not significantly different | very weak fluorescent signals | tumor localization was clearly inhibited by coinjected Cys-NT peptide
